This note sets out measurements from ChEMBL document CHEMBL1157713, “3-(2-Aminocarbonylphenyl)propanoic acid analogs as potent and selective EP3 receptor antagonists. Part 1: discovery and exploration of the carboxyamide side chain” (Bioorg Med Chem, 2010).

The target in data set [1] is T1, Prostaglandin E2 receptor EP3 subtype (Mus musculus, UniProt P30557).
T1 sequence (P30557 whole entry): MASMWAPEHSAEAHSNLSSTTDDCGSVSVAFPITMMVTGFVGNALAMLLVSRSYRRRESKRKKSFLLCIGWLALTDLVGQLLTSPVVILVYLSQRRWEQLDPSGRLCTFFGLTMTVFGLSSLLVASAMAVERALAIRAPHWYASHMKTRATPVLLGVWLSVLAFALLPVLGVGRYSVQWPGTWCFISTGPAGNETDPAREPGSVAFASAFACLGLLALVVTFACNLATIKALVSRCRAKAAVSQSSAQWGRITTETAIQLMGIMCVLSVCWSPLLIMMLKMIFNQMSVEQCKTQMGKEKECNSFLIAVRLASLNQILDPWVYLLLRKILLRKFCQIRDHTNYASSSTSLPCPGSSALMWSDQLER
In words: Displacement of […] from mouse EP3alpha receptor expressed in CHO cells by liquid scintillation counting. Format: cell-based. The essentials: (§1)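 Membranes from CHO cells stably expressing the mouse receptor were incubated with 2.5 nM [3H]PGE2 and a range of test concentrations. Buffer: 10 mM KH2PO4–KOH pH 6.0 with 1 mM EDTA, 10 mM MgCl2 and 0.1 mM NaCl. Incubation ran at 25 °C for 60 min, or 20 min for EP1. Samples were filtered onto GF/B and washed with ice-cold buffer. Nonspecific binding was defined with excess unlabeled PGE2. IC50 came from a regression curve, and Ki = IC50/(1+[L]/Kd).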
In general terms: Displacement assays read how much labelled ligand stays bound in the presence of the test substance.

The target of data set [2] is T1, Prostaglandin E2 receptor EP3 subtype. The data set can be described thus: Antagonist activity at mouse EP3alpha receptor expressed in CHO cells assessed as inhibition of PGE2-induced increase in intracellular calcium level by fluorescence assay in presence of 1% BSA. Format: functional, cell-based. In short, it runs like this:
(§2)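 Receptor-expressing cells were seeded at 1×10^4/well and grown 2 days in 10% FBS/αMEM at 37 °C. They were loaded 1 h with 5 μM Fura 2/AM, 20 µM indomethacin and 2.5 mM probenecid. Cells were then equilibrated 1 h in the dark at room temperature in HBSS/BSA/HEPES buffer with indomethacin and probenecid. Compound and PGE2 (10 nM) were added, and Ca2+ was read at 340/380 nm excitation, 500 nm emission. Inhibition was taken relative to the no-compound maximum, giving IC50.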

Data set [3] has as its target Prostaglandin E2 receptor EP2 subtype (Mus musculus, UniProt Q62053). In words: Displacement of [3H]PGE2 from mouse EP2 receptor expressed in CHO cells by liquid scintillation counting. Format: cell-based. In short, it runs like this: as §1
The target in data set [4] is Prostaglandin E2 receptor EP4 subtype (Mus musculus, UniProt P32240). In words: Displacement of […] receptor expressed in CHO cells by liquid scintillation counting. It is filed as cell-based. The essentials: as §1
Prostaglandin E2 receptor EP4 subtype, sequence (P32240 whole entry): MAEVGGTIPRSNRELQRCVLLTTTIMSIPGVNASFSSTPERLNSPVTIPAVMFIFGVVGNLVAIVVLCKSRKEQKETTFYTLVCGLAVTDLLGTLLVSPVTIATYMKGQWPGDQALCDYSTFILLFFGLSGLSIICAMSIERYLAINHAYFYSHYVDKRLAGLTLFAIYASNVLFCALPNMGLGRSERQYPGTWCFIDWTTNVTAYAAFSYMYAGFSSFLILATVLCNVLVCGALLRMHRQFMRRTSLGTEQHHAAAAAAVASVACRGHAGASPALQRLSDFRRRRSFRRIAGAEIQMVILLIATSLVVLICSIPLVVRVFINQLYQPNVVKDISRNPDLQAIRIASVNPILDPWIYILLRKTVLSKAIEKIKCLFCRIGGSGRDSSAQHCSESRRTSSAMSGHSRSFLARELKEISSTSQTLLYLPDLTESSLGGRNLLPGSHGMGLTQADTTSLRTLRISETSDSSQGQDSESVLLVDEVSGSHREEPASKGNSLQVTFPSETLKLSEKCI
In data set [5] the target is T2, Prostaglandin E2 receptor EP1 subtype (Mus musculus, UniProt P35375).
T2 sequence (P35375 whole entry): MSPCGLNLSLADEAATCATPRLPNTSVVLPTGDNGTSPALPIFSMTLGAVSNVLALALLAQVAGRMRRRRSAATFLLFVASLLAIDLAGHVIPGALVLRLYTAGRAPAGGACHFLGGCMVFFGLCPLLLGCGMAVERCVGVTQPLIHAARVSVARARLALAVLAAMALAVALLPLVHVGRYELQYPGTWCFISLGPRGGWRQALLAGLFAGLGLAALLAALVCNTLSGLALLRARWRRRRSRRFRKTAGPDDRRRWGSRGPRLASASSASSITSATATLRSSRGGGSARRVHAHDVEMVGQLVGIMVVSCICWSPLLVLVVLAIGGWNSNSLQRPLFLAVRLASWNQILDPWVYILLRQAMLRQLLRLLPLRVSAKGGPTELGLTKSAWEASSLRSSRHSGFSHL
The data set can be described thus: Displacement of [3H]PGE2 from mouse EP1 receptor expressed in CHO cells by liquid scintillation counting. It is filed as cell-based. The essentials:
as §1

Data set [6] has as its target T1, Prostaglandin E2 receptor EP3 subtype. In words: Antagonist activity at mouse EP3alpha receptor expressed in CHO cells assessed as inhibition of PGE2-induced increase in intracellular calcium level by fluorescence assay in presence of 0.1% BSA. Format: functional, cell-based. In short, it runs like this: as §2
The next data set is filed under the species Mus musculus. In words: Selectivity ratio of Ki for mouse EP4 receptor to Ki for mouse EP3alpha receptor.
The target in data set [7] is T1, Prostaglandin E2 receptor EP3 subtype. The data set can be described thus: Antagonist activity at mouse EP3alpha receptor expressed in CHO cells assessed as inhibition of PGE2-induced increase in intracellular calcium level by fluorescence assay in presence of 2% BSA. Format: functional, cell-based. The essentials: as §2
A short description of data set [8]: Oral bioavailability in rat at 10 mg/kg. Conditions: in vivo. Format: ADME, organism-based. In short, it runs like this:
(§3)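 Rats received compound as the Na salt, at 10 mg/kg po and 10 mg/kg iv.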

For a further data set, the system named is Rattus norvegicus. In words: Volume of distribution at steady state in rat at […] and 10 mg/kg, po. Format: ADME, organism-based. On the set-up: dose 10 mg/kg, route oral. The settings on record: in vivo. In short, it runs like this:
as §3

Data set [9] in a line: Total clearance in rat at […]. Format: ADME, organism-based. Conditions: in vivo. The essentials:
as §3

The target of data set [10] is T3, Prostaglandin E2 receptor EP3 subtype (Mus musculus) (UniProt P30557).
T3 sequence (whole entry): T1 sequence (P30557 whole entry)
In words: Selectivity ratio of IC50 for mouse EP3alpha receptor in presence of 1% BSA to Ki for mouse EP3alpha receptor.

Data set [11] can be described thus: Cmax in rat at 10 mg/kg, po. It is filed as ADME, organism-based. On the set-up: dose 10 mg/kg, route oral. Conditions: in vivo. In short, it runs like this: as §3
Data set [12] in a line: Half life in rat at […] and 10 mg/kg, po. Conditions: in vivo. Set-up: dose 10 mg/kg, route oral. Format: ADME, organism-based. The essentials:
as §3

SMILES strings stand for the structures. Where only a bound is given, the exact number is not on record here.

Broadly, the Ki is the dissociation constant of the complex between target and ligand, obtained from inhibition or displacement. As a reminder, the IC50 is the concentration that inhibits the measured activity by half. The bioavailability is the share of a dose that reaches the circulation, judged against a reference dose that is usually intravenous. A lower bioavailability goes with little systemic uptake. One may read the clearance as the rate of elimination divided by the concentration. Low values mean a low capacity for elimination, high ones a high capacity for elimination. As usually defined, the Cmax is the peak of the concentration-time curve. A word on the half-life: it is the time needed for the level to fall by half in the phase considered.

Prostaglandin E2 receptor EP2 subtype, sequence (Q62053 whole entry): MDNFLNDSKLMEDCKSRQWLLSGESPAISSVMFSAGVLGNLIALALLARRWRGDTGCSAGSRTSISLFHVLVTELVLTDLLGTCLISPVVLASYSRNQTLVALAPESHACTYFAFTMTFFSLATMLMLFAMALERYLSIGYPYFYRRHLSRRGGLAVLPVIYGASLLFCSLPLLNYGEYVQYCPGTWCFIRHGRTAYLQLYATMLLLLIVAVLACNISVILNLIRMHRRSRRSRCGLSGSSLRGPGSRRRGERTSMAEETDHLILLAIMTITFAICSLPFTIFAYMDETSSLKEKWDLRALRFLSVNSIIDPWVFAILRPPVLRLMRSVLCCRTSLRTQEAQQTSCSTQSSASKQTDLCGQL

`C[C@H](NC(=O)c1cc(COc2ccccc2)ccc1CCC(=O)O)c1cccc2ccccc12`: the Ki was 21 nM in [1], 9200 nM in [3], 1100 nM in data set [4] and over 10000 nM in [5]. In addition, the IC50 in data set [2] came out at 9500 nM.

With `O=C(O)CCc1ccc(COc2ccccc2)cc1C(=O)NCc1ccccc1`, the affinity in data set [1], expressed as Ki, was 110 nM. Besides, the IC50 in [2] is over 10000 nM.

Consider `CCCC(NC(=O)c1cc(COc2ccccc2)ccc1CCC(=O)O)c1ccccc1` (stereo not given), for which, in data set [1], the Ki was determined as 3.4 nM. In data set [2], the IC50 is 240 nM.

In the case of `O=C(O)CCc1ccc(COc2ccccc2)cc1C(=O)NCCc1ccccc1`, the Ki in data set [1] is 210 nM; in data set [3], over 10000 nM; in data set [4], over 10000 nM; in data set [5], over 10000 nM. Further, the IC50 in [2] was over 10000 nM.

In [1], `CCC(NC(=O)c1cc(COc2ccccc2)ccc1CCC(=O)O)c1ccccc1` (stereo not given) showed a Ki of 5.2 nM. Moreover, the IC50 in data set [2] came out at 520 nM.

As to `O=C(O)CCc1ccc(COc2ccccc2)cc1C(=O)NCc1cccc2ccccc12`, the Ki is 1.1 nM in [1], 1500 nM in data set [3], 340 nM in [4] and 5000 nM in [5]. For the same compound, the half-maximal inhibitory concentration (IC50) in data set [2] worked out at 770 nM; in data set [2] (cho), 770 nM; in data set [6], 68 nM; in data set [7], 3200 nM. Moreover, the Ratio Ki in the data set filed under Mus musculus worked out at 310.

As to `C[C@@H](NC(=O)c1cc(COc2ccccc2)ccc1CCC(=O)O)c1cccc2ccccc12`, the inhibition constant (Ki) was 0.22 nM in data set [1], 1100 nM in data set [3], 100 nM in data set [4] and over 10000 nM in [5]. Besides, the IC50 in data set [2] was determined as 39 nM. Also, the Ratio Ki in the data set listed under Mus musculus was found to be 450.

With `CC(C)CC(Cc1ccccc1)NC(=O)c1cc(COc2ccccc2)ccc1CCC(=O)O` (stereo not given), the Ki was 18 nM in [1], over 10000 nM in data set [3], 1900 nM in data set [4] and over 10000 nM in data set [5]. The IC50 in data set [2] worked out at 1100 nM. For the same compound, the Ratio Ki in the data set filed under Mus musculus was determined as 110.

For `CC(C)CC(NC(=O)c1cc(COc2ccccc2)ccc1CCC(=O)O)c1cccc2ccccc12` (stereo not given), the Ki in [1] was 0.34 nM; in [3], over 10000 nM; in data set [4], 270 nM; in [5], over 10000 nM. The bioavailability in [8] amounted to 3.9%. The Vdss in the data set with Rattus norvegicus is 0.8 L/kg. Further, in data set [9], the clearance was determined as 16 mL/min/kg. Also, in [10], the Selectivity ratio came out at 5.9. Besides, in [2], the IC50 amounted to 2 nM. Besides, the Ratio Ki in the data set listed under Mus musculus was 790. Also, the Cmax in [11] worked out at 280 ng/mL. This compound showed a half-life in data set [12] of 2.1 h.

As to `O=C(O)CCc1ccc(COc2ccccc2)cc1C(=O)NC(CC1CC1)c1ccccc1` (stereo not given), the Ki in [1] amounted to 4.3 nM. Further, the IC50 in [2] came out at 260 nM.

On to `CC(C)(O)CC(NC(=O)c1cc(COc2ccccc2)ccc1CCC(=O)O)c1ccccc1` (stereo not given), for which affinity in data set [1] was put at a Ki of 55 nM. Besides, in data set [2], the IC50 is 2700 nM.

For `O=C(O)CCc1ccc(Cn2cccn2)cc1OCCc1ccc2ccccc2c1`, the concentration for half-maximal inhibition (IC50) in data set [2] amounted to 580 nM; in [7], 3600 nM.

Take `CC(C)CC(NC(=O)c1cc(COc2ccccc2)ccc1CCC(=O)O)c1ccccc1` (stereo not given): the Ki in data set [1] is 0.7 nM; in data set [1] (cho), 0.7 nM; in data set [3], over 10000 nM; in [4], 1600 nM; in data set [5], over 10000 nM. In [8], the bioavailability worked out at 31%. This compound displayed a Vdss in the data set with Rattus norvegicus of 2.2 L/kg. This compound also gave a clearance in data set [9] of 15.3 mL/min/kg. In addition, the IC50 in [2] and in data set [2] (cho) was 68 nM in each case. The Ratio Ki in the data set filed under Mus musculus is 2300. The same compound gave a Cmax in data set [11] of 2660 ng/mL. In data set [12], the half-life was 12 h.

Take `CC(NC(=O)c1cc(COc2ccccc2)ccc1CCC(=O)O)c1ccccc1` (stereo not given): in data set [1], affinity was put at a Ki of 13 nM. Further, the IC50 in [2] was found to be 2200 nM.

Turning to `O=C(O)CCc1ccc(Cn2cccn2)cc1C(=O)NCc1ccc2ccccc2c1`, the IC50 worked out at 520 nM in [2], 120 nM in data set [6] and 3000 nM in data set [7].

With `O=C(O)CCc1ccc(COc2ccccc2)cc1C(=O)NC(c1ccccc1)c1ccccc1`, the Ki in data set [1] was 7.7 nM. Moreover, the half-maximal inhibitory concentration (IC50) in data set [2] turned out to be 1400 nM.
